The text below walks through data of publication PMC2913304 (Pharmaceutical research, 2008).

The test system of data set [1] is SKPT cells. Put plainly: Effect of potential inhibitors on basolateral uptake of carnosine. Format: in vitro ADME, rat. As to conditions: inhibitor 1 mM; 15-min uptake, basolateral pH 7.4. The procedure, abridged: (§1)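 Measured 15-min uptake at 37°C of [3H]substrate (with [14C]mannitol correction) from the apical or basolateral side, co-incubated with or without test compounds (PEPT2 and PHT1 substrates, unlabelled substrate, a cephalosporin). Apical buffer was pH 6.0 and basolateral pH 7.4. Test compounds were 1 mM for basolateral uptake. Results were compared with control by ANOVA and Dunnett's test. n=3–6.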

Data set [2] has as its system SKPT cells. As to conditions: cited from earlier work.
Data set [3] has as its system SKPT cells. Briefly: Effect of potential inhibitors on apical uptake of carnosine. Format: in vitro ADME, rat. The settings on record: 15-min uptake, apical pH 6.0; for reduction of apical uptake of carnosine: inhibitor 1 and 2 mM. The procedure, abridged:
as §1

The test system of data set [4] is rat choroid plexus primary cell cultures. As to conditions: cited from earlier work.
Data set [5] has as its system SKPT cells. Put plainly: Proton. The class given is in vitro ADME, rat. As to conditions: 15-min uptake, 10 µM, donor pH 5.5 to 7.4, basolateral pH 7.4. The procedure, abridged:
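The donor-side pH was varied from 5.5 to 7.4 while the opposite side was held at pH 7.4 (apical uptake) or pH 6.0 (basolateral uptake). Uptake of 10 µM [3H]substrate was measured over 15 min at 37°C. Values were compared with pH 7.4 by ANOVA and Dunnett's test. n=3–6.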

The target in data set [6] is T1, PEPT2 (Rattus norvegicus, UniProt Q63424).
T1 sequence (Q63424 1-729): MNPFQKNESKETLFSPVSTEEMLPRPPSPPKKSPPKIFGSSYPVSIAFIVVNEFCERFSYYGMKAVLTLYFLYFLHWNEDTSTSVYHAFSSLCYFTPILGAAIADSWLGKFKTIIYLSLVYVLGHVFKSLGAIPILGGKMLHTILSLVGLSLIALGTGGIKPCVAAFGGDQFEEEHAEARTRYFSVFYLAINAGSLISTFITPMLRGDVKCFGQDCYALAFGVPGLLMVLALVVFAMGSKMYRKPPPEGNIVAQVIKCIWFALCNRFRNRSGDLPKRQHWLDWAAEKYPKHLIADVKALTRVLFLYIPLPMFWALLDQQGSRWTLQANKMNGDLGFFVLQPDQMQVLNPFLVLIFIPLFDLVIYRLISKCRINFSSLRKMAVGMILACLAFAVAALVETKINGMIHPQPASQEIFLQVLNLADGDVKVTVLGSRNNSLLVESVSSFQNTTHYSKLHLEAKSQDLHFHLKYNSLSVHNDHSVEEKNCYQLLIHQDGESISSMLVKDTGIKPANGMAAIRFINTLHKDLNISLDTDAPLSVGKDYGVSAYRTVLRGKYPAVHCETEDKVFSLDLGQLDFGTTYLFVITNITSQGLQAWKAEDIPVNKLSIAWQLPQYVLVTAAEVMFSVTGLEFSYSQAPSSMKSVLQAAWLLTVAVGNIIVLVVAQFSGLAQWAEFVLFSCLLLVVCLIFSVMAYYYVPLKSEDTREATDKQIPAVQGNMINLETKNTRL
As to conditions: read-out: Km, PEPT2-mediated uptake; rat neonatal astrocytes; cited from earlier work.

Data set [7] relates to SKPT cells. Briefly: Substrate stability studies in SKPT compartments. Format: in vitro ADME, rat. The procedure, abridged: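 10 µM [3H]substrate applied apically or basolaterally (apical pH 6.0, basolateral pH 7.4) for 5–300 min at 37°C. Donor and receiver media were collected. Cells were washed, sonicated in water, extracted with an equal volume of acetonitrile, and centrifuged at 14,000 g for 10 min at 4°C. Reversed-phase C18 HPLC used isocratic 0.1 M NaH2PO4/0.075% heptafluorobutyric acid at 1 ml/min. Stability was taken from recovery and histidine appearance. n=3.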

In data set [8] the test system is SKPT cells. Put plainly: Carnosine transepithelial transport across SKPT cell monolayers. The class given is in vitro ADME, rat. The settings on record: 10 µM in donor compartment, slope of transport vs time. The procedure, abridged: (§2)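 Filter-grown SKPT monolayers with apical pH 6.0 (MES/Tris) and basolateral pH 7.4 (HEPES/Tris) buffers at 37°C. 10 µM [3H]substrate with [14C]mannitol was placed in the apical or basolateral donor side. Receiver aliquots were taken over time for scintillation counting. Paracellular flux was corrected with mannitol, and clearances were obtained from flux relative to the 10 µM donor concentration. n=3–5.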

Assay in data set [9]: as above
The class given is in vitro ADME, rat. As to conditions: rat, basolateral-to-apical transcellular flux relative to apical-to-basolateral flux, 10 µM carnosine. The procedure, abridged:
as §2

In data set [10] the target is T1, PEPT2. Put plainly: Concentration-dependent apical uptake of carnosine. The class given is in vitro ADME. The settings on record: 1–500 µM carnosine, 15-min uptake, pH 6.0.
Data set [11] has as its system basolateral transporter. Briefly: Concentration-dependent basolateral uptake of carnosine. Format: in vitro ADME, rat.
A short description of data set [12]: pKa and fractional ionization of carnosine. The class given is physicochemical.
The test system of data set [13] is SKPT cells. Briefly: Efflux studies after 2 hr apical preloading of SKPT monolayers. Format: in vitro ADME, rat. The procedure, abridged: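 Monolayers loaded apically with 10 µM [3H]substrate and [14C]mannitol for 2 h at 37°C, then washed four times with ice-cold buffer. Substrate-free buffer was added to both sides (apical pH 6.0, basolateral pH 7.4) at 37°C. Apical (100 µl) and basolateral (300 µl) samples were taken at set times and replaced. Radioactivity is expressed as percent of cell content after loading. n=3–5.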

The subject of data set [14] is SKPT cells. Briefly: Carnosine intracellular accumulation. The class given is in vitro ADME, rat. An outline of the steps: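 Rat kidney proximal tubule cells (SV40-transformed) grown on collagen-coated filter inserts and used 4 days after seeding, with no antibiotics for the final 24 h and monolayer resistance checked. Cells were preincubated 10 min at 37°C with apical pH 6.0 and basolateral pH 7.4 buffer. 10 µM [3H]substrate plus [14C]mannitol was added to one side, 37°C timed incubations. Cells washed with ice-cold buffer, solubilised (NaOH/SDS), counted. Values normalised to protein and mannitol-corrected. Concentration ratio used intracellular volume from 3-O-methyl-D-glucose uptake (1–10 mM, 300 min, phloridzin). n=3–5.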

The target in data set [15] is T1, PEPT2. As to conditions: read-out: Km, PEPT2-mediated uptake; rat choroid plexus whole tissue; cited from earlier work.
The subject of data set [16] is SKPT cells. Put plainly: Cellular compartment model: influx and efflux clearances of carnosine. Format: in vitro ADME, rat. An outline of the steps:
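A three-compartment (apical, cellular, basolateral) mass-balance model gave influx and efflux clearances (µl/min/mg protein). Transepithelial clearances came from 10 µM donor flux experiments. Each influx clearance equals the transcellular clearance divided by the steady-state fraction effluxed to the opposite compartment. These fractions came from efflux studies after 2 h apical loading.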

Substrate in data set [17]: NCCC(=O)N[C@@H](Cc1cnc[nH]1)C(=O)O
Briefly: Concentration-dependent apical uptake of carnosine. Format: in vitro ADME, rat. As to conditions: other: 1–500 µM carnosine, 15-min uptake, pH 6.0, 37.0 °C.

[18] abbreviates: at 60 min, after 2 hr apical preloading with 10 µM.
The mark [19] stands for this setting: single exponential fit of efflux-time profile.

Where two headings read alike, the source gives them in different places. Non-standard residues stand in square brackets, D forms with d. Residues, ends and D or L forms follow the SMILES beside them. Sar = CNCC(=O)O

Consider `CC1=C(C(=O)O)N2C(=O)[C@@H](NC(=O)[C@H](N)c3ccc(O)cc3)[C@H]2SC1` [cefadroxil], for which the “reduction of basolateral uptake of carnosine” value in data set [1] was 90–99%.
Consider `CN(CC(=O)O)C(=O)CN` [GlySar, glycylsarcosine] (H-Gly-[Sar]-OH), for which, in data set [1], the “reduction of basolateral uptake of carnosine” value is reported as 90–99%. Also, the “apical uptake relative to basolateral uptake” value in data set [2] (ref 37) is given as “about 5 ×”. In data set [2] (ref 38), the “apical uptake relative to basolateral uptake” value is on record as “about 3.5 ×” and the “apical-to-basolateral transepithelial flux higher than reverse flux” value is 28%. In [3], the “reduction of apical uptake of carnosine” value is reported as 90%.
Take `NCCC(=O)N[C@@H](Cc1cnc[nH]1)C(=O)O` [carnosine, β-alanyl-L-histidine]: in data set [4], the “apical efflux relative to basolateral efflux” value is given as “about 4 times” and the “intracellular to extracellular concentration ratio” value is “approximately 135”. For the same molecule, the “pH of maximal apical uptake” value in data set [5] turned out to be 6.5. In data set [6], the Michaelis-Menten constant (Km) was 43 µM. Moreover, the “stability in donor compartment” value in data set [7] (apical or basolateral donor side, up to 300 min of incubation) was “remained intact”. Also, in data set [7] (intracellular compartment, 60 min), the “intact in intracellular compartment at 60 min” value was “about 87%”. Further, the “intact in intracellular compartment at 300 min” value in [7] (intracellular compartment, 300 min) was 81%. The “intact in intracellular compartment, first 15 min” value in data set [7] (intracellular compartment, first 15 min of incubation) is given as greater than 94%. In data set [8], this molecule had an A-to-B transepithelial rate of 1.99 pmol/min/mg protein and a B-to-A transepithelial rate of 3.74 pmol/min/mg protein. In data set [9], the efflux ratio at 10 µM is roughly 2. The “Vmax, apical membrane uptake” value in data set [10] turned out to be 659±27 pmol/mg/15min. Also, the “reduction of basolateral uptake of carnosine” value in [1] was 90–99%. Further, in [3], the “reduction of apical uptake of carnosine” value came out at 96%. In data set [11] (1–500 µM carnosine, 15-min uptake, pH 7.4), the “Vmax, basolateral membrane uptake” value was 27.4±1.3 pmol/mg/15min. For the same molecule, the “lower affinity of basolateral transporter compared to apical transporter” value in data set [11] (Km comparison) was determined as 2 fold. Also, the “lower capacity of basolateral transporter compared to apical transporter” value in [11] (Vmax comparison) is on record as 24 fold. In addition, the “ionized (NH3+) at pH 5.5” value in [12] (pH 5.5) stood at 95%. The “ionized (NH3+) at pH 6.5” value in [12] (pH 6.5) is reported as 65%. Besides, the “ionized (NH3+) at pH 7.4” value in data set [12] (pH 7.4) was 15–20%. For the same molecule, the “cell-to-apical efflux relative to cell-to-basolateral efflux” value in [13] (SKPT cells) was “about 10 times”. Moreover, in data set [13] (setting [18]), the “carnosine effluxed from cell to apical compartment” value was “about 40%” and the “carnosine effluxed from cell to basolateral compartment” value was “about 4%”. In addition, in data set [13] (single exponential fit), the “fefflux.A (fraction effluxed to apical compartment at steady state)” value was found to be 0.66 and the “fefflux.B (fraction effluxed to basolateral compartment at steady state)” value was found to be 0.047. Further, in [13] (setting [19]), the “carnosine effluxed from cellular to apical compartment at steady state” value is 66% and the “carnosine effluxed to basolateral compartment at steady state” value worked out at 4.7%. Moreover, in data set [14] (10 µM carnosine), the “time over which uptake was linear, apical surface” value is given as 60 min and the “time over which uptake was linear, basolateral surface” value amounted to 30 min. The “basolateral uptake plateau value” in data set [14] (10 µM carnosine introduced from basolateral compartment) stood at 15 pmol/mg protein. Also, the “apical uptake plateau value” in data set [14] (10 µM carnosine, at 180–300 min) is reported as “approximately 220 pmol/mg protein”. The “intracellular to extracellular concentration ratio, basolateral introduction” value in data set [14] (10 µM extracellular) turned out to be 0.8. The “intracellular to extracellular concentration ratio, apical introduction” value in data set [14] (10 µM extracellular, intracellular volume 2.0 µl/mg protein) was 11. Further, the Km in [15] was 39 µM. For the same molecule, in data set [16], the CLBC/CLCA ratio was 0.8, the CLBC/CLCB ratio turned out to be 32 and the CLCB/CLAC ratio stood at 0.004.
`N[C@@H](Cc1c[nH]cn1)C(=O)O` [histidine, L-histidine]: the “effect on basolateral uptake of carnosine” value in data set [1] was “unaffected”. Also, in [3] (inhibitor 1, 2 and 5 mM), the “effect on apical uptake of carnosine” value is given as “unaffected”.

B1: PEPT2 (Rattus norvegicus) (protein)
chain: T1 sequence (Q63424 1-729)
On to B1, for which, in data set [17], the Km was 49 ± 8 µM.

The Km is the concentration of substrate that gives half-maximal velocity. Usually efflux ratio stands for the permeability from basolateral to apical divided by that in the opposite direction, in the common usage.
